Activity calls are given as the source filed them. The calls are words filed in the database; no cut-off is given here.
Tests used:
[1] = target: Eukaryotic elongation factor 2 kinase (Homo sapiens) (UniProt O00418); experiment: Inhibition of EF2K assessed as residual activity at 10 uM relative to control
[2] = target: Cyclin-dependent kinase 2/cyclin A (Homo sapiens) (UniProt P24941+P20248+P78396); experiment: Inhibition of CDK2-Cyclin A assessed as residual activity at 1 uM relative to control; type: protein-complex assay
Outline: (§1)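 Standard radioactivity-based enzymatic assays were run across a 124-kinase panel (Dundee profiling), with compound at 1 µM. Kinase activity was expressed relative to control.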

[3] = target: Dual specificity mitogen-activated protein kinase kinase 1 (Homo sapiens) (UniProt Q02750); experiment: Inhibition of MKK1 assessed as residual activity at 1 uM relative to control
Dual specificity mitogen-activated protein kinase kinase 1 (Homo sapiens), sequence (Q02750 whole entry): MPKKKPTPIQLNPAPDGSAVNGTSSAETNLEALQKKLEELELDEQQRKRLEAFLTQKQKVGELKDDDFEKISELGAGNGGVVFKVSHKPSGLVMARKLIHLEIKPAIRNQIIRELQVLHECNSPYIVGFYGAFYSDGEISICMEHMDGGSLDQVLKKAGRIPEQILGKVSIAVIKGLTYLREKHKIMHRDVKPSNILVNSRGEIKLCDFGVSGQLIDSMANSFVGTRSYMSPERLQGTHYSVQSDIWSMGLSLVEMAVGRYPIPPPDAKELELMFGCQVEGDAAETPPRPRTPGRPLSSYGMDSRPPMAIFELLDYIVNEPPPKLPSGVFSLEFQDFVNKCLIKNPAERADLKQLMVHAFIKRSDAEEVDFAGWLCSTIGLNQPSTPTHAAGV

[4] = target: RAC-alpha serine/threonine-protein kinase (Homo sapiens) (UniProt P31749); experiment: Inhibition of PKBalpha assessed as residual activity at 1 uM relative to control
RAC-alpha serine/threonine-protein kinase (Homo sapiens), sequence (P31749 whole entry): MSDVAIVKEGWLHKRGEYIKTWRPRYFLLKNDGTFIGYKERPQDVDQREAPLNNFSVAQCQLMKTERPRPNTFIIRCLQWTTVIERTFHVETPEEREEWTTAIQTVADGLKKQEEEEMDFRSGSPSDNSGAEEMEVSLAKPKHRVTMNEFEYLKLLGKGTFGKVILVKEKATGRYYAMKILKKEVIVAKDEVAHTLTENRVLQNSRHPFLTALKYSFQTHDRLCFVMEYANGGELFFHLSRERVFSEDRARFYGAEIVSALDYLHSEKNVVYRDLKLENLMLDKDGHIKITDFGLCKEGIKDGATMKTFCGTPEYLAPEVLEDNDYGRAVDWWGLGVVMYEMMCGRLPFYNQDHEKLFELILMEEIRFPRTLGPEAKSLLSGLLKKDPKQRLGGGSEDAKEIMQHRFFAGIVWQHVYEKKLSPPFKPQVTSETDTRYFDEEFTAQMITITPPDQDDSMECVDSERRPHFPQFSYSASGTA

[5] = target: Mitogen-activated protein kinase 12 (Homo sapiens) (UniProt P53778); experiment: Inhibition of p38gamma MAPK assessed as residual activity at 1 uM relative to control
Outline: (§2)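 Radioactivity-based enzymatic kinase assays run across a 124-kinase profiling panel (Dundee), reporting the remaining kinase activity relative to a control.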

[6] = target: Mitogen-activated protein kinase 15 (Homo sapiens) (UniProt Q8TD08); experiment: Inhibition of ERK8 assessed as residual activity at 10 uM relative to control
[7] = target: Maternal embryonic leucine zipper kinase (Homo sapiens) (UniProt Q14680); experiment: Inhibition of MELK assessed as residual activity at 1 uM relative to control
[8] = target: MAP kinase-activated protein kinase 5 (Homo sapiens) (UniProt Q8IW41); experiment: Inhibition of PRAK assessed as residual activity at 10 uM relative to control
MAP kinase-activated protein kinase 5 (Homo sapiens), sequence (Q8IW41 whole entry): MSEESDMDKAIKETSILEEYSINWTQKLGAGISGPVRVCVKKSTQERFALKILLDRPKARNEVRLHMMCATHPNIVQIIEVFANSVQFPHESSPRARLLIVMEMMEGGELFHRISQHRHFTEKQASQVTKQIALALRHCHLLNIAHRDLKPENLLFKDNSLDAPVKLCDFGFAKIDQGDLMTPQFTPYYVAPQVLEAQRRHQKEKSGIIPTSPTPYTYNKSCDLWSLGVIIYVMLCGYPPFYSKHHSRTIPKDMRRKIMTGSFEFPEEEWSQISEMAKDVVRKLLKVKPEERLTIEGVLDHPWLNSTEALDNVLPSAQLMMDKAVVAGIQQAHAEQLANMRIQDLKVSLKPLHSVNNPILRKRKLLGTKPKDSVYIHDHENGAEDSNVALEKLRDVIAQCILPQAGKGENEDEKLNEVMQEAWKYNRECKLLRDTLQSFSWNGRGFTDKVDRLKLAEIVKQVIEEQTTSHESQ

[9] = Inhibition of CK1 assessed as residual activity at 1 uM relative to control; outline: as §1
[10] = target: Serine/threonine-protein kinase Sgk1 (Homo sapiens) (UniProt O00141); experiment: Inhibition of SGK1 assessed as residual activity at 1 uM relative to control
Serine/threonine-protein kinase Sgk1 (Homo sapiens), sequence (O00141 whole entry): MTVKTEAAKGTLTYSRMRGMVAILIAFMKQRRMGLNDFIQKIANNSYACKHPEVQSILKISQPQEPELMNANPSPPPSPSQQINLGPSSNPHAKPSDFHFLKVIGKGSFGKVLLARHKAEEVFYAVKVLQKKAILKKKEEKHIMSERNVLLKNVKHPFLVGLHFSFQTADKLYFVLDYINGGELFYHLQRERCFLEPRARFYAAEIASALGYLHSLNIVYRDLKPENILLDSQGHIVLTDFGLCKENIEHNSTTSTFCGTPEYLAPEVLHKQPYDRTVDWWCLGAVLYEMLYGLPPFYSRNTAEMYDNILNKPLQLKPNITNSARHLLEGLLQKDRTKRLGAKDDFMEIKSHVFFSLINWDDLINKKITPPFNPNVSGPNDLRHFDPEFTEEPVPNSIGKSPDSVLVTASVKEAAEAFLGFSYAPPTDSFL

[11] = target: RAC-alpha serine/threonine-protein kinase (Homo sapiens) (UniProt P31749); experiment: Inhibition of PKBalpha assessed as residual activity at 10 uM relative to control
[12] = target: Leucine-rich repeat serine/threonine-protein kinase 2 (Homo sapiens, UniProt Q5S007); experiment: Inhibition of wild-type LRRK2 phosphorylation at Ser910 expressed in HEK293 cells after 90 mins by immunoblot analysis; type: cell-based
Outline: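 HEK293 cells stably expressing wild-type GFP-LRRK2 exposed to DMSO or increasing inhibitor concentrations for 90 min. Lysates immunoblotted for LRRK2 phosphorylated at Ser910 and Ser935 and for total LRRK2.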

[13] = target: Serine/threonine-protein kinase PAK 4 (Homo sapiens) (UniProt O96013); experiment: Inhibition of PAK4 assessed as residual activity at 10 uM relative to control
[14] = target: Inhibitor of nuclear factor kappa-B kinase subunit beta (Homo sapiens) (UniProt O14920); experiment: Inhibition of IKKbeta assessed as residual activity at 10 uM relative to control
Inhibitor of nuclear factor kappa-B kinase subunit beta (Homo sapiens), sequence (O14920 whole entry): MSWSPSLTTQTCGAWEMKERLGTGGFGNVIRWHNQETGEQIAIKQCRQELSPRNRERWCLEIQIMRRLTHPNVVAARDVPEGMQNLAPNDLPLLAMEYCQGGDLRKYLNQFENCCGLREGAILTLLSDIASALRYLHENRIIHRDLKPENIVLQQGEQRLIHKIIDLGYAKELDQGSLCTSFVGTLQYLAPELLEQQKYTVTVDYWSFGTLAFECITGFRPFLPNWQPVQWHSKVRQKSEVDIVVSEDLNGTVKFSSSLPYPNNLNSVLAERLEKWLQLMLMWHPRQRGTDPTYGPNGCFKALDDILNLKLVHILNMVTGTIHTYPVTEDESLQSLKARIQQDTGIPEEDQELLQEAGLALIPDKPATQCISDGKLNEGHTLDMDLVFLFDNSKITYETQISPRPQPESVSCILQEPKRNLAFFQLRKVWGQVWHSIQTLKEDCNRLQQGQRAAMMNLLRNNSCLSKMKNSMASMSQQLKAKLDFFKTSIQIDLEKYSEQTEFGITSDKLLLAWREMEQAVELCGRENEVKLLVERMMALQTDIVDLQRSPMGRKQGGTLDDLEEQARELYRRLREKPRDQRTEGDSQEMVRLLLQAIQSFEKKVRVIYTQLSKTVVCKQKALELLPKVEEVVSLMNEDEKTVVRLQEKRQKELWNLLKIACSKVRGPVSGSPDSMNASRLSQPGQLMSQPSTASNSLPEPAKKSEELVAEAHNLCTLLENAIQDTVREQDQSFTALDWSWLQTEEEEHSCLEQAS

Mus musculus [15] = experiment: Inhibition of LRRK2 phosphorylation at Ser935 in C57BL/6 mouse spleen at 10 mg/kg, po administered for 8 hrs followed by 2 hrs dosing; type: functional, organism-based; parameters: dose 10 mg/kg
Outline: (§3)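 Mice were dosed by oral gavage at 10 or 50 mg/kg. Brain, spleen and kidney were collected. Endogenous LRRK2 was resolved by SDS–PAGE and blotted with phospho-specific antibodies to Ser910 and Ser935 and with an antibody to total LRRK2.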

[16] = target: Dual specificity tyrosine-phosphorylation-regulated kinase 2 (Homo sapiens) (UniProt Q92630); experiment: Inhibition of DYRK2 assessed as residual activity at 10 uM relative to control
Dual specificity tyrosine-phosphorylation-regulated kinase 2 (Homo sapiens), sequence (Q92630 whole entry): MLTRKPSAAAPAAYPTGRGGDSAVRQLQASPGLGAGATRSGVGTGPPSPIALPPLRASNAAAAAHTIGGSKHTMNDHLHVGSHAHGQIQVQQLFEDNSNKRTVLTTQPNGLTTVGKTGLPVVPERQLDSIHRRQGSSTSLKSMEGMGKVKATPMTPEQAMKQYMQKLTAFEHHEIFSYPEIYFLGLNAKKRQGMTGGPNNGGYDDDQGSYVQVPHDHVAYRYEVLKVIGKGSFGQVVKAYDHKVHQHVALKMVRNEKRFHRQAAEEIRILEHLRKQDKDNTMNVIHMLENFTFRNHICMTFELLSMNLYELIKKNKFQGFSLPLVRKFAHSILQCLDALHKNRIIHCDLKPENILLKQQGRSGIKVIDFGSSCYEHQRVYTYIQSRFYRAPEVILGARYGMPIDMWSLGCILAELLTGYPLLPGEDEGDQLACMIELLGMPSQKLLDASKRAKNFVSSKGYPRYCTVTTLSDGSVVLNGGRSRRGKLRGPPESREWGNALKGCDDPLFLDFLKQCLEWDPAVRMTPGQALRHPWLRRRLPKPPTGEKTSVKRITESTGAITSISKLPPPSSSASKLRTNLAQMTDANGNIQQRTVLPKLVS

[17] = Half life in Swiss albino mouse at 1 mg/kg, iv; type: ADME, organism-based; parameters: dose 1 mg/kg, route intravenous; details: in vivo
Outline: (§4)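 Male Swiss Albino mice were given a single dose, either intravenous at 1 mg/kg or oral at 10 mg/kg. AUClast was measured in plasma and in brain. Half-life, plasma clearance, volume of distribution and oral bioavailability were derived from the plasma data.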

Mus musculus [18] = experiment: Inhibition of LRRK2 phosphorylation at Ser910 in C57BL/6 mouse kidney at 10 mg/kg, po administered for 8 hrs followed by 2 hrs dosing; type: functional, organism-based; parameters: dose 10 mg/kg; outline: as §3
[19] = target: Inhibitor of nuclear factor kappa-B kinase subunit beta (Homo sapiens) (UniProt O14920); experiment: Inhibition of IKKbeta assessed as residual activity at 1 uM relative to control
[20] = target: Tyrosine-protein kinase BTK (Homo sapiens) (UniProt Q06187); experiment: Inhibition of BTK assessed as residual activity at 1 uM relative to control; outline: as §1
[21] = target: Serine/threonine-protein kinase TBK1 (Homo sapiens) (UniProt Q9UHD2); experiment: Inhibition of TBK1 assessed as residual activity at 10 uM relative to control
Serine/threonine-protein kinase TBK1 (Homo sapiens), sequence (Q9UHD2 whole entry): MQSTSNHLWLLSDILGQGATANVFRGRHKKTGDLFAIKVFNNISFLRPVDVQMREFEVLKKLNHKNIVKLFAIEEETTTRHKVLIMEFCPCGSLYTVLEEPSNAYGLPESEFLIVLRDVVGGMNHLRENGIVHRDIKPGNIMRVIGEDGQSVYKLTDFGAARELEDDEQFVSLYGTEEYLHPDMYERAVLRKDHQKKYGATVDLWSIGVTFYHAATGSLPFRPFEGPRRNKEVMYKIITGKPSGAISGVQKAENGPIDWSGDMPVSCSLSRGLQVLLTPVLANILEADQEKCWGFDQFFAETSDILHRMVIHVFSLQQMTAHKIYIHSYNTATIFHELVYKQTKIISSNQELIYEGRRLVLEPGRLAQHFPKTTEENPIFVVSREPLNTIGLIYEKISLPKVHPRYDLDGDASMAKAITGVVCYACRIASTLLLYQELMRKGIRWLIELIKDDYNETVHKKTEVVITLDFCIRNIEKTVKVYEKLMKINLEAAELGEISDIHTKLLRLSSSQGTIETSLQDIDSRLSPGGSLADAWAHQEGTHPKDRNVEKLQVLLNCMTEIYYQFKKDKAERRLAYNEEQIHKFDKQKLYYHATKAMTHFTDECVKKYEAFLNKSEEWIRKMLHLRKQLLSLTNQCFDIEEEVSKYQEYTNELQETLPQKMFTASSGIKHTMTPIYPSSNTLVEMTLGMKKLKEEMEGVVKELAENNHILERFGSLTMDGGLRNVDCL

[22] = target: Proto-oncogene tyrosine-protein kinase Src (Homo sapiens) (UniProt P12931); experiment: Inhibition of Src assessed as residual activity at 10 uM relative to control
Mus musculus [23] = experiment: Inhibition of LRRK2 phosphorylation at Ser910 in C57BL/6 mouse brain at 10 to 50 mg/kg, po administered for 8 hrs followed by 2 hrs dosing; type: functional, organism-based; outline: as §3
[24] = target: Tyrosine-protein kinase ZAP-70 (Homo sapiens) (UniProt P43403); experiment: Inhibition of ZAP70 assessed as residual activity at 10 uM relative to control; outline: as §2
Plasma = experiment: AUClast in Swiss albino mouse plasma at 1 mg/kg, iv; type: ADME, organism-based; parameters: time 0 - last, dose 1 mg/kg, route intravenous; details: in vivo; outline: as §4
[25] = target: Receptor-interacting serine/threonine-protein kinase 2 (Homo sapiens) (UniProt O43353); experiment: Inhibition of RIPK2 assessed as residual activity at 10 uM relative to control
[26] = target: Mitogen-activated protein kinase 14 (Homo sapiens) (UniProt Q16539); experiment: Inhibition of p38alpha MAPK assessed as residual activity at 1 uM relative to control; outline: as §2
Mus musculus [27] = experiment: Inhibition of LRRK2 phosphorylation at Ser935 in C57BL/6 mouse brain at 10 to 50 mg/kg, po administered for 8 hrs followed by 2 hrs dosing; type: functional, organism-based; outline: as §3
[28] = target: Angiopoietin-1 receptor (Homo sapiens) (UniProt Q02763); experiment: Inhibition of TIE2 assessed as residual activity at 10 uM relative to control; outline: as §2
[29] = target: Serine/threonine-protein kinase PAK 5 (Homo sapiens) (UniProt Q9P286); experiment: Inhibition of PAK5 assessed as residual activity at 1 uM relative to control
Serine/threonine-protein kinase PAK 5 (Homo sapiens), sequence (Q9P286 whole entry, looked up): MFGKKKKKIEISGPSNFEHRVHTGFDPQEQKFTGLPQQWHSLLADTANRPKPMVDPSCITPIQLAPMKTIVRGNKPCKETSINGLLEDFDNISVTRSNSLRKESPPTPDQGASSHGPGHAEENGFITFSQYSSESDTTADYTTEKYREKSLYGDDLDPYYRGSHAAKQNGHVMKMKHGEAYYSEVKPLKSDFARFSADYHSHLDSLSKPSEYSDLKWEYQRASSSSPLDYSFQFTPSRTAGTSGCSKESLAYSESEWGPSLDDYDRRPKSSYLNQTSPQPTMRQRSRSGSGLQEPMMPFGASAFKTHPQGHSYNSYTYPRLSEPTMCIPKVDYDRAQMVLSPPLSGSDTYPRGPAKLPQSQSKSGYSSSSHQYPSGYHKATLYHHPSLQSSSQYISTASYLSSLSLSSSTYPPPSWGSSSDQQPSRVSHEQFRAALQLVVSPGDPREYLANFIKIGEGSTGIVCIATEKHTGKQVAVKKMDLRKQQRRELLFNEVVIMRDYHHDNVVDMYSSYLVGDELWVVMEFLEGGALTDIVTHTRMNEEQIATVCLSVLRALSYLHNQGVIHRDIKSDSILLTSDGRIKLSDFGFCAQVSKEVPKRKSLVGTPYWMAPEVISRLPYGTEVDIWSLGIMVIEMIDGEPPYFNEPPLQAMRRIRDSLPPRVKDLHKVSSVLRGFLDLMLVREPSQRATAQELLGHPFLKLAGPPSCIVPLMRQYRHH

[30] = target: Ribosomal protein S6 kinase beta-1 (Homo sapiens) (UniProt P23443); experiment: Inhibition of S6K1 assessed as residual activity at 1 uM relative to control
[31] = target: Serine/threonine-protein kinase TBK1 (Homo sapiens) (UniProt Q9UHD2); experiment: Inhibition of TBK1 assessed as residual activity at 1 uM relative to control
[32] = target: Serine/threonine-protein kinase 26 (Homo sapiens) (UniProt Q9P289); experiment: Inhibition of MST4 assessed as residual activity at 10 uM relative to control
[33] = target: Mitogen-activated protein kinase 13 (Homo sapiens) (UniProt O15264); experiment: Inhibition of p38delta MAPK assessed as residual activity at 1 uM relative to control; outline: as §2
Mitogen-activated protein kinase 13 (Homo sapiens), sequence (O15264 whole entry): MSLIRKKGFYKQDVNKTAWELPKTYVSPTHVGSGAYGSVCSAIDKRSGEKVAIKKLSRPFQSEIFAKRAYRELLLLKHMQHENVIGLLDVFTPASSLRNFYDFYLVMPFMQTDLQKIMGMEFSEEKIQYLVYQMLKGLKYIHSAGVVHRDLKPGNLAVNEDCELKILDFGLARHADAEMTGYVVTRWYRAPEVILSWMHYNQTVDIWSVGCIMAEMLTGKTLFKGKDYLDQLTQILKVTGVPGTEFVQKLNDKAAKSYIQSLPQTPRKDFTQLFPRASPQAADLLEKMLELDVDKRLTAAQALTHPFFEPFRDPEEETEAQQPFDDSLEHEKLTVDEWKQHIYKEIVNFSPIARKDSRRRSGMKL

Mus musculus [34] = experiment: Inhibition of LRRK2 phosphorylation at Ser935 in C57BL/6 mouse kidney at 50 mg/kg, po administered for 8 hrs followed by 2 hrs dosing; type: functional, organism-based; parameters: dose 50 mg/kg; outline: as §3

With `COc1cc(N2CCC(N3CCN(C)CC3)CC2)ccc1Nc1ncc(Cl)c(Nc2ccccc2S(=O)(=O)C(C)C)n1` [TAE-684] the Activity [1] was 94%, the Activity [2] was 68% and the Activity [3] was 91%. For the same compound, the Activity [4] was 102%, the Activity [5] was 102% and the Activity [6] was 26%. The Activity [7] was 71%, the Activity [8] was 110% and the Activity [9] was 102%. The Activity [10] was 88%, the Activity [11] was 109% and the inhibition [12] was “Dose-dependent effect”. The Activity [13] was 44%, the Activity [14] was 107% and the inhibition (Mus musculus [15]) was “Active”. For the same compound, the Activity [16] was 106%, the half-life [17] was 11.3 h and the inhibition (Mus musculus [18]) was “Active”. For the same compound, the Activity [19] was 98%, the Activity [20] was 53% and the Activity [21] was 71%. The Activity [22] was 20%, the inhibition (Mus musculus [23]) was “inactive” and the Activity [24] was 129%. For the same compound, the AUClast (Plasma) was 772 ng·h/mL, the Activity [25] was 59% and the Activity [26] was 88%. For the same compound, the inhibition (Mus musculus [27]) was “inactive”, the Activity [28] was 5% and the Activity [29] was 66%. For the same compound, the Activity [30] was 99%, the Activity [31] was 93% and the Activity [32] was 55%. The Activity [33] was 94% and the inhibition (Mus musculus [34]) was “Active”.
